Experimental data: ChEMBL document CHEMBL2321841, “Structure-based drug design and potent anti-cancer activity of tricyclic 5:7:5-fused diimidazo[4,5-d:4',5'-f][1,3]diazepines” (Bioorg Med Chem, 2013)
pIC50: −log10 of the molar value.

Columns and labels:
PC-3 [1] = assay: Cytotoxicity against human PC3 cells after 72 hrs by WST1 assay; type: functional, cell-based; settings: PC-3, 72 h
Procedure, shortened: (§1)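 Cells were seeded the day before dosing at 0.5–1.7 × 10^3 cells/well in RPMI + 10% FBS. Compounds were dissolved in DMSO (stocks 100–200 mM) and tested at nine concentrations from 100 μM to 5 nM, in 4 replicates per dilution, with experiments repeated 1x or 2x. Exposure was 72 h at 37°C, 5% CO2, against a DMSO vehicle control. WST-1 was then added for 4 h and absorbance read at 450–690 nm.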

[2] = Cytotoxicity against human H460 cells after 72 hrs by WST1 assay; type: functional, cell-based; settings: NCI-H460, 72 h; procedure, shortened: as §1
A549 [3] = assay: Cytotoxicity against human A549 cells after 72 hrs by WST1 assay; type: functional, cell-based; settings: A549, 72 h; procedure, shortened: as §1
MDA-MB-231 [4] = assay: Cytotoxicity against human MDA-MB-231 cells after 72 hrs by WST1 assay; type: functional, cell-based; settings: MDA-MB-231, 72 h; procedure, shortened: as §1
OVCAR-3 [5] = assay: Cytotoxicity against human OVCAR3 cells after 72 hrs by WST1 assay; type: functional, cell-based; settings: OVCAR-3, 72 h; procedure, shortened: as §1
MCF7 [6] = assay: Cytotoxicity against human MCF7 cells after 72 hrs by WST1 assay; type: functional, cell-based; settings: MCF7, 72 h; procedure, shortened: as §1
OVCAR-3 [7] = assay: Growth inhibition of human OVCAR3 cells at 100 uM after 72 hrs by WST1 assay; type: functional; settings: OVCAR-3, 72 h, read-out: GI
Procedure, shortened: (§2)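 The highest concentration, 100 μM, comes from a nine-point series (100 μM to 5 nM) of DMSO-dissolved compound. Cells were seeded the day before at 0.5–1.7 × 10^3 cells/well in RPMI + 10% FBS, with 4 replicates per dilution. Exposure was 72 h at 37°C, 5% CO2, against a DMSO vehicle control. WST-1 was added for 4 h and absorbance read at 450–690 nm. Growth inhibition by ≤75% was scored as not effective.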

PC-3 [8] = assay: Growth inhibition of human PC3 cells at 100 uM after 72 hrs by WST1 assay; type: functional; settings: PC-3, 72 h, read-out: GI; procedure, shortened: as §2
MCF7 [9] = assay: Growth inhibition of human MCF7 cells at 100 uM after 72 hrs by WST1 assay; type: functional; settings: MCF7, 72 h, read-out: GI; procedure, shortened: as §2
MDA-MB-231 [10] = assay: Growth inhibition of human MDA-MB-231 cells at 100 uM after 72 hrs by WST1 assay; type: functional; settings: MDA-MB-231, 72 h, read-out: GI; procedure, shortened: as §2
A549 [11] = assay: Growth inhibition of human A549 cells at 100 uM after 72 hrs by WST1 assay; type: functional; settings: A549, 72 h, read-out: GI; procedure, shortened: as §2
[12] = Growth inhibition of human H460 cells at 100 uM after 72 hrs by WST1 assay; type: functional; settings: NCI-H460, 72 h, read-out: GI; procedure, shortened: as §2

| SMILES | pIC50 (PC-3 [1]) | pIC50 [2] | pIC50 (A549 [3]) | pIC50 (MDA-MB-231 [4]) | pIC50 (OVCAR-3 [5]) | pIC50 (MCF7 [6]) | inhibition of growth at 100 µM (OVCAR-3 [7]) [%] | inhibition of growth at 100 µM (PC-3 [8]) [%] | inhibition of growth at 100 µM (MCF7 [9]) [%] | inhibition of growth at 100 µM (MDA-MB-231 [10]) [%] | inhibition of growth at 100 µM (A549 [11]) [%] | inhibition of growth at 100 µM [12] [%] |
| --- | --- | --- | --- | --- | --- | --- | --- | --- | --- | --- | --- | --- |
| COc1ccc(Cn2cnc3c4nc(=O)n(Cc5ccc(O)cc5)c-4ncnc32)cc1 | 5.29 | 5.33 | 5.38 | 5.50 | 5.36 | 5.18 |  |  |  |  |  |  |
| COc1ccc(Cn2cnc3c4nc(=O)n(Cc5cccc(F)c5)c-4ncnc32)cc1 | 5.74 | 5.91 | 5.92 | 5.57 | 5.50 | 5.79 |  |  |  |  |  |  |
| COc1ccc(Cn2cnc3c4nc(=O)n(Cc5ccc(F)c(F)c5)c-4ncnc32)cc1 | 5.80 | 6.13 | 6.00 | 5.77 | 5.64 | 5.76 |  |  |  |  |  |  |
| CCOC(=O)Cn1c2ncnc3c(ncn3Cc3ccc(OC)cc3)c-2nc1=O |  | 4.46 | 4.47 | 4.43 |  |  | ≤ 75 | ≤ 75 | ≤ 75 |  |  |  |
| COc1ccc(Cn2cnc3c4nc(=O)n(-c5ccccc5)c-4ncnc32)cc1 |  |  |  |  |  |  | ≤ 75 | ≤ 75 | ≤ 75 | ≤ 75 | ≤ 75 | ≤ 75 |
| COc1ccc(Cn2cnc3c4nc(=O)n(Cc5cccnc5)c-4ncnc32)cc1 | 4.57 | 5.08 | 5.09 | 5.06 | 5.00 | 4.70 |  |  |  |  |  |  |
| COc1ccc(CCn2c3ncnc4c(ncn4Cc4ccc(OC)cc4)c-3nc2=O)cc1 |  |  |  |  |  |  | ≤ 75 | ≤ 75 | ≤ 75 | ≤ 75 | ≤ 75 | ≤ 75 |
| COc1ccc(Cn2c3ncnc4c(ncn4Cc4ccccc4)c-3nc2=O)cc1 |  |  |  |  |  |  | ≤ 75 | ≤ 75 | ≤ 75 | ≤ 75 | ≤ 75 | ≤ 75 |
| CCc1nc2n(Cc3ccc(OC)cc3)c(=O)nc-2c2ncn(Cc3ccc(OC)cc3)c2n1 |  |  |  |  |  |  | ≤ 75 | ≤ 75 | ≤ 75 | ≤ 75 | ≤ 75 | ≤ 75 |
| COc1ccc(Cn2cnc3c4nc(=O)n(Cc5ccc(N(C)C)cc5)c-4ncnc32)cc1 | 3.69 | 5.07 | 5.06 | 5.05 | 5.03 | 4.82 |  |  |  |  |  |  |
| COc1ccc(Cn2cnc3c4nc(=O)n(Cc5ccc(F)cc5)c-4ncnc32)cc1 |  |  | 5.78 |  |  | 5.39 |  |  |  |  |  |  |
| COc1ccc(Cn2c3nc(-c4ccccc4)nc4c(ncn4Cc4ccc(OC)cc4)c-3nc2=O)cc1 |  |  |  |  |  |  | ≤ 75 | ≤ 75 | ≤ 75 | ≤ 75 | ≤ 75 | ≤ 75 |
| COc1ccc(Cn2cnc3c4nc(=O)n(CCCl)c-4ncnc32)cc1 | 5.03 | 5.10 | 5.06 |  |  |  | ≤ 75 |  | ≤ 75 | ≤ 75 |  |  |
| COc1ccc(Cn2c3nc(CCCC(=O)O)nc4c(ncn4Cc4ccc(OC)cc4)c-3nc2=O)cc1 |  |  |  |  |  |  | ≤ 75 | ≤ 75 | ≤ 75 | ≤ 75 | ≤ 75 | ≤ 75 |
| CCn1c2ncnc3c(ncn3Cc3ccc(OC)cc3)c-2nc1=O |  |  |  |  |  |  | ≤ 75 | ≤ 75 | ≤ 75 | ≤ 75 | ≤ 75 | ≤ 75 |
| CCn1cnc2c3nc(=O)n(Cc4ccc(OC)cc4)c-3ncnc21 |  |  |  |  |  |  | ≤ 75 | ≤ 75 | ≤ 75 | ≤ 75 | ≤ 75 | ≤ 75 |
| COCCOc1ccc(Cn2c3ncnc4c(ncn4Cc4ccc(OC)cc4)c-3nc2=O)cc1 | 5.17 | 5.29 | 5.31 | 5.25 | 5.26 | 4.83 |  |  |  |  |  |  |

| SMILES | pIC50 (PC-3 [1]) | pIC50 [2] | pIC50 (A549 [3]) | pIC50 (MDA-MB-231 [4]) | pIC50 (OVCAR-3 [5]) | pIC50 (MCF7 [6]) | inhibition of growth at 100 µM (OVCAR-3 [7]) [%] | inhibition of growth at 100 µM (PC-3 [8]) [%] | inhibition of growth at 100 µM (MCF7 [9]) [%] | inhibition of growth at 100 µM (MDA-MB-231 [10]) [%] | inhibition of growth at 100 µM (A549 [11]) [%] | inhibition of growth at 100 µM [12] [%] |
| --- | --- | --- | --- | --- | --- | --- | --- | --- | --- | --- | --- | --- |
| COc1ccc(Cn2cnc3c4nc(=O)n(CCN5CCCCC5)c-4ncnc32)cc1 |  |  |  |  |  |  | ≤ 75 | ≤ 75 | ≤ 75 | ≤ 75 | ≤ 75 | ≤ 75 |
| COc1ccc(Cn2cnc3c4nc(=O)n(Cc5ccc(Br)cc5)c-4ncnc32)cc1 | 6.01 | 6.24 | 6.20 | 5.94 | 5.79 | 5.99 |  |  |  |  |  |  |
| COc1ccc(Cn2cnc3c4nc(=O)n(Cc5cccc(Cl)c5)c-4ncnc32)cc1 | 6.01 | 6.00 | 6.05 | 5.94 | 5.97 | 5.60 |  |  |  |  |  |  |
| COc1ccc(Cn2cnc3c4nc(=O)n(Cc5ccccc5OC)c-4ncnc32)cc1 |  |  |  |  |  |  | ≤ 75 | ≤ 75 | ≤ 75 | ≤ 75 | ≤ 75 | ≤ 75 |
| COc1ccc(Cn2cnc3c4nc(=O)n(-c5ccc(OC)cc5)c-4ncnc32)cc1 |  |  |  |  |  |  | ≤ 75 | ≤ 75 | ≤ 75 | ≤ 75 | ≤ 75 | ≤ 75 |
| COc1ccc(Cn2c3nc(CCC(=O)O)nc4c(ncn4Cc4ccc(OC)cc4)c-3nc2=O)cc1 |  |  |  |  |  |  | ≤ 75 | ≤ 75 | ≤ 75 | ≤ 75 | ≤ 75 | ≤ 75 |
| COc1ccc(Cn2c3ncnc4c(ncn4Cc4ccc(OC)cc4)c-3nc2=O)cc1 | 5.31 | 5.54 | 5.59 |  |  | 5.12 |  |  |  |  |  |  |
| COc1ccc(Cn2cnc3c4nc(=O)n(Cc5ccc(Cl)cc5)c-4ncnc32)cc1 | 6.04 | 6.07 | 6.11 | 6.01 | 6.06 | 5.62 |  |  |  |  |  |  |
| COc1ccc(Cn2cnc3c4nc(=O)n(Cc5cccc(OC)c5)c-4ncnc32)cc1 | 5.29 | 5.81 |  |  | 5.60 |  |  |  |  |  |  |  |
| COc1ccc(Cn2cnc3c4nc(=O)n(CCN5CCOCC5)c-4ncnc32)cc1 |  |  |  |  |  |  | ≤ 75 | ≤ 75 | ≤ 75 | ≤ 75 | ≤ 75 | ≤ 75 |
| COc1ccc(Cn2cnc3c4nc(=O)n(Cc5ccc(OCCO)cc5)c-4ncnc32)cc1 | 4.71 | 4.96 | 4.91 | 4.98 | 4.88 | 4.57 |  |  |  |  |  |  |
| COc1ccc(Cn2c3ncnc4c(ncn4Cc4ccc(F)cc4)c-3nc2=O)cc1 | 5.12 | 5.30 | 5.36 | 5.27 |  | 5.23 | ≤ 75 |  |  |  |  |  |
| COc1ccc(Cn2c3nc(C)nc4c(ncn4Cc4ccc(OC)cc4)c-3nc2=O)cc1 |  |  |  |  |  |  | ≤ 75 | ≤ 75 | ≤ 75 | ≤ 75 | ≤ 75 | ≤ 75 |
| COc1ccc(Cn2cnc3c4nc(=O)n(Cc5cccc(C(F)(F)F)c5)c-4ncnc32)cc1 | 5.08 | 5.51 | 5.50 | 5.34 | 5.43 | 5.37 |  |  |  |  |  |  |
| COc1ccc(Cn2cnc3c4nc(=O)n(Cc5cccc(Br)c5)c-4ncnc32)cc1 | 5.59 | 5.93 | 5.86 | 5.82 | 5.81 | 5.73 |  |  |  |  |  |  |
| COc1ccc(Cn2c3nc(-c4ccc(C)cc4)nc4c(ncn4Cc4ccc(OC)cc4)c-3nc2=O)cc1 |  |  |  |  |  |  | ≤ 75 | ≤ 75 | ≤ 75 | ≤ 75 | ≤ 75 | ≤ 75 |
